Results published in publication PMC3729215 (Bioorganic & medicinal chemistry, 2011).
Blank lines part the entries; values can stand above or below the compound they belong to.

Legend:
rTRPV1 [1] = target: T1, rTRPV1 (Rattus norvegicus, UniProt O35433); test: [3H]RTX binding competition assay, rat TRPV1 expressed in CHO cells
Method in brief: (§1)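 Both binding and function were measured on rat TRPV1 heterologously expressed in CHO cells. Affinity came from competition with [3H]RTX. Antagonism came from a functional 45Ca2+ uptake assay. Values are mean ± SEM from 3 or more experiments.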

rTRPV1 [2] = target: T1, rTRPV1; format: cell-based; conditions: rTRPV1/CHO
Method in brief: as §1

T1 sequence (O35433 whole entry): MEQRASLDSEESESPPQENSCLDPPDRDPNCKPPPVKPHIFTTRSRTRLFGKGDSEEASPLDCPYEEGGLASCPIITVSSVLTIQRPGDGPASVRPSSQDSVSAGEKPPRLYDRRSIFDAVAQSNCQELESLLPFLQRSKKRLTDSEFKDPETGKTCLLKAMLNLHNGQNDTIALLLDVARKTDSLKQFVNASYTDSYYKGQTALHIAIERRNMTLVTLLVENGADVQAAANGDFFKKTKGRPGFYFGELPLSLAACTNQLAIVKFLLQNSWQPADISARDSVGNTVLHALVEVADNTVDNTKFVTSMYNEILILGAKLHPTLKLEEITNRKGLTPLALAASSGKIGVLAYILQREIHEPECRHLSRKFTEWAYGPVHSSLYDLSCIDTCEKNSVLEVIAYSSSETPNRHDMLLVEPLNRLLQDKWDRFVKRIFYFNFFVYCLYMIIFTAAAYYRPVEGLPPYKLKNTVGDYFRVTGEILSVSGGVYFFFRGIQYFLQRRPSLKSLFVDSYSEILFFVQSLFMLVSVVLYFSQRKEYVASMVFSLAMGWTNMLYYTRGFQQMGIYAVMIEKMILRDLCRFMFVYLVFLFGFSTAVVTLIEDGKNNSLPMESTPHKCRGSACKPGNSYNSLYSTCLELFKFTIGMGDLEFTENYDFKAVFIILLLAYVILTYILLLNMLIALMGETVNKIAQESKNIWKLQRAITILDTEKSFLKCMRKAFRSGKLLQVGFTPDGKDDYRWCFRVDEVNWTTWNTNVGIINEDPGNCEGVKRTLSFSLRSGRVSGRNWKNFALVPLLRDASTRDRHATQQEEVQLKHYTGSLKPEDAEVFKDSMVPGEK

Compound: CC(C(=O)NCc1ccc(C(C)(C)C)cc1)c1ccc(NS(C)(=O)=O)c(Cl)c1 (stereo not shown) [compound 55, N-(4-tert-Butylbenzyl)-2-[3-chloro-4-(methylsulfonylamino)phenyl]propionamide]
- fold reduction in potency as antagonist compared to 54 (rTRPV1 [2]): 4 fold

Compound: CC(C(=O)NCc1ccc(C(C)(C)C)cc1)c1ccc(NS(C)(=O)=O)c(Br)c1 (stereo not shown) [compound 56, N-(4-tert-Butylbenzyl)-2-[3-bromo-4-(methylsulfonylamino)phenyl]propionamide]
- fold reduction in potency as antagonist compared to 54 (rTRPV1 [2]): 4 fold

Compound: CC(C(=O)NCc1ccc(C(C)(C)C)cc1)c1ccc(NS(C)(=O)=O)c(I)c1 (stereo not shown) [compound 57, N-(4-tert-Butylbenzyl)-2-[3-iodo-4-(methylsulfonylamino)phenyl]propionamide]
- fold reduction in potency as antagonist compared to 54 (rTRPV1 [2]): 4 fold

Compound: CC(C(=O)NCc1ccc(C(C)(C)C)cc1)c1cc(F)c(NS(C)(=O)=O)c(F)c1 (stereo not shown) [compound 58, N-(4-tert-Butylbenzyl)-2-[3,5-difluoro-4-(methylsulfonylamino)phenyl]propionamide]
- fold enhancement in binding affinity compared to 54 (rTRPV1 [1]; rTRPV1/CHO): 2 fold

Compound: COc1cc(C(C)C(=O)NCc2ccc(C(C)(C)C)cc2)ccc1NS(C)(=O)=O (stereo not shown) [compound 71, N-(4-tert-Butylbenzyl)-2-[3-methoxy-4-(methylsulfonylamino)phenyl]propionamide]
- fold reduced activity in binding affinity and antagonism (rTRPV1 [1]; rTRPV1/CHO, binding and antagonism together, compared with 54): 10 to 30 fold

Results, then the compound that gave them:

- fold weaker activity compared with 54S (rTRPV1 [1]; rTRPV1, binding and antagonism together): 30- to 40 fold
Compound: C[C@@H](C(=O)NCc1ccc(C(C)(C)C)cc1)c1ccc(NS(C)(=O)=O)c(F)c1 [54R, N-(4-tert-Butylbenzyl)-(2R)-2-[3-fluoro-4-(methylsulfonylamino)phenyl]propionamide]

- fold enhancement in receptor activity compared to 54 (rTRPV1 [1]; binding and antagonism together): ~2 fold
Compound: C[C@H](C(=O)NCc1ccc(C(C)(C)C)cc1)c1ccc(NS(C)(=O)=O)c(F)c1 [54S, N-(4-tert-Butylbenzyl)-(2S)-2-[3-fluoro-4-(methylsulfonylamino)phenyl]propionamide]
